This passage reports inhibition results from PubChem BioAssay AID720543 (The Scripps Research Institute Molecular Screening Center, 2013).

About 2,000 (0.54%) of roughly 370,000 compounds were called active. Only a selection was taken, and actives are over-represented in it overall. A number with no mark means an inactive call.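 How the source made its calls: active means inhibition exceeding the mean over every tested compound plus 3 SD (cut at about 30% in these data); inactive means the rest.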

(Lyso)-N-acylphosphatidylethanolamine lipase (Mus musculus), sequence (Q8VD66 whole entry, looked up): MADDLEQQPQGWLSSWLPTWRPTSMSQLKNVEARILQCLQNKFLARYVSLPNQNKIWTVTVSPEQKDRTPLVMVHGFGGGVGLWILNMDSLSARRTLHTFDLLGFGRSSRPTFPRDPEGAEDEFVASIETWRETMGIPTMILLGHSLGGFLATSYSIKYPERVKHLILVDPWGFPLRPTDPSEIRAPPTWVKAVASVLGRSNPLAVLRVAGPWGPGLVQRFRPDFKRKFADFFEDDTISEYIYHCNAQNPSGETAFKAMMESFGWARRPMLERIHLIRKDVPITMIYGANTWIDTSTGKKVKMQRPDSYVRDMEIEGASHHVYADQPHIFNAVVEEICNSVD

The assay deals with (Lyso)-N-acylphosphatidylethanolamine lipase (Mus musculus) (UniProt Q8VD66). The experiment in a line: ABHD4 inhibitors, primary screen, biochemical, fluorescence polarization, mouse (AID 720543).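 Further: 0% = plate median of compound wells and 100% = S159A mutant with DMSO.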 The following applies: purified mABHD4, FP-Rh probe fluorescence polarization; at 8.92 µM; hits give high values. The method, boiled down:
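Assay system: Wild-type mouse ABHD4 protein | Medium: HEPES pH 7.0 buffer, 150 mM NaCl, 0.01% Pluronic F-127 | Incubation: Enzyme–compound pre-incubation 45 min, then probe 60 min, both 25 °C | Technique: Fluorescence polarization with parallel and perpendicular emission, 525/598 nm | Evaluation: % inhibition of FP-Rh probe binding versus controls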
On the technique in general: In fluorescence polarisation assays a small probe gives low polarisation when free and higher when bound to something large.
Turning to `CCCCOCC1CN(CCCC)S(=O)(=O)c2c(Oc3ccc(F)cc3)cccc2O1` (stereo unspecified), the inhibition is 4.37%. Regarding `C[C@@H]1CN([C@@H](C)CO)C(=O)c2cccc(NC(=O)Nc3cccc4ccccc34)c2O[C@H]1CN(C)S(=O)(=O)c1ccccc1F`, the inhibition was -0.79%. On to `COCCNC(=O)c1cc2c(Br)ccc(Br)c2nc1N`, for which the inhibition was -4.62%. The result for `O=C(COc1ccc(Cl)cc1)NCCSc1ccccc1` reads -6.3%.

In the case of `O=C(OCc1ccccc1)N1CCC2CC1c1cc(N3CCN(S(=O)(=O)c4cc(Cl)cc(Cl)c4)CC3)ccc12` (stereo unspecified), the inhibition is 2.29%. For the molecule `Cc1sc2nc(SCC(=O)c3ccc(O)c(O)c3)n(Cc3ccco3)c(=O)c2c1C`, the inhibition is 4.55%.

For the molecule `CCC1(C)Cc2c(sc3nnn(CC(=O)Nc4ccc(Cl)cc4)c(=O)c23)CO1` (stereo unspecified), the inhibition is -18.9%. As for `O=c1[nH]c2ccccc2n2c(-c3ccccc3)nnc12`, the inhibition is 43.1% (active). The result for `CC(C)(C)NC(=O)C(c1cccnc1)N(C(=O)c1cnco1)c1ccc(C(C)(C)C)cc1` (stereo unspecified) reads -5.63%. `CC1=C(C/C=C(\C)CCCC(C)CCCC(C)CCCC(C)C)C(=O)c2ccccc2C1=O` (stereo unspecified): the inhibition was -0.54%.

For the molecule `Cc1cc(/C=N/Nc2ccc([N+](=O)[O-])cn2)c(C)n1-c1cccc(C(=O)O)c1`, the inhibition was 45.6% (active). As for `CC(C)NC(=O)/C(C#N)=C\c1ccc(N(C)C)c(Br)c1`, the figure is 3.76%. The result for `CC(C)CNS(=O)(=O)CC1NCCc2ccccc21` (stereo unspecified) reads 3.38%; that for `COC(=O)c1cccc(Cn2ccc3ccc(-c4ccc5ccn(C(=O)C6CCCCC6)c5c4)cc32)c1`, 3.18%; that for `CCc1ccc(-c2nn(-c3ccccc3)cc2CSC(=N)N)cc1`, 52.2% (active). For the molecule `Brc1ccccc1C1Nc2cccc3cccc(c23)N1`, the inhibition was 45.1% (active). In the case of `CCn1c(/C=C/Nc2ccccc2)[n+](CC)c2ccc(C(=O)OCC(F)(F)F)cc21`, the inhibition is -4.64%. For the molecule `O=C(COC(=O)c1ncc(Cl)c(Cl)c1Cl)NC1CCS(=O)(=O)C1` (stereo unspecified), the inhibition was 2.44%.

For the molecule `Nc1ccc2nc3c(=O)[nH]c(=S)[nH]c3nc2c1`, the inhibition is 53.6% (active).

As for `CN(C)[C@@H]1C(=O)C(C(N)=O)=C(O)[C@@]2(O)C(=O)C3=C(O)c4c(O)ccc(Cl)c4[C@@H](O)[C@H]3C[C@@H]12`, the inhibition was 55.1% (active). In the case of `O=C(CSc1nc2ccccc2s1)NN=Cc1ccc(O)cc1O`, the inhibition was 0.63%. The result for `CC(C)C[C@H](NC(=O)CC1CCCC1)C(=O)N1CCC[C@H]1C(=O)NCc1ccccc1` reads 0.46%; that for `COc1cc(/C=C/C(=O)n2cnc3ccccc32)cc(OC)c1OC`, -5.44%; that for `O=C(c1cccnc1)N(c1cc2sc(=O)oc2c2ccccc12)S(=O)(=O)c1ccccc1`, 61.7% (active).

For the molecule `CN1c2ccc(C=O)c3c(C=O)ccc(c23)N(C)C1(C)C`, the inhibition was 64.5% (active). As for `CCC(C)[C@@H](C(=O)OC)N(CCc1cn(Cc2ccccc2)nn1)S(=O)(=O)c1ccccc1Br` (stereo partly specified), the figure is -6.72%. Regarding `O=C(COc1ccc(-c2ccccc2)cc1)NN=C1CCCC1`, the inhibition is 0.58%.

In the case of `CCOC(=O)C1=C(C)N=C2c3ccccc3C(=O)C2C1c1ccc(Br)cc1` (stereo unspecified), the inhibition is 46.9% (active).

For the molecule `O=C(Nc1cc(F)cc(F)c1)OC1CCC12CCC(c1ccccc1)CC2` (stereo unspecified), the inhibition was -31.2%. On to `O=C(NCc1cccs1)C1CCCN(S(=O)(=O)c2ccc([N+](=O)[O-])cc2)C1` (stereo unspecified), for which the inhibition is 4.68%. The result for `CCOc1[nH]n(-c2ccc(Cl)cc2)c(=O)c1C=Nc1ccc(O)cc1` reads 37.3% (active). The result for `COC(=O)c1ccc(COc2cc([N+](=O)[O-])cc3cccnc23)cc1` reads 6.05%. Regarding `COc1ccc(C#CCNCc2ccc(OC)cc2OC)cc1`, the inhibition is -4.3%. With `CCOc1ccc2nc(NCCNC(=O)C(C)(C)C)c(C)cc2c1`, the inhibition was -2.62%. As for `O=C1CC(c2ccccc2)C(c2ccccc2)=NN1` (stereo unspecified), the figure is -2.08%. As for `CCC[C@H]1C(=O)CC[C@@]23CCCN2C(=O)CCC[C@@H]13`, the figure is -0.16%. The result for `CNC(=S)NNC(=O)c1oc2nc(-c3ccccc3)cc(-c3ccco3)c2c1N` reads 37.3% (active).

With `OCCNCCOc1ccc(Cl)c(Cl)c1`, the inhibition is 3.5%.

For the molecule `CCOC(=O)CSc1nnc(CNC(=O)c2ccco2)n1-c1ccc(F)cc1`, the inhibition was 0.65%. Regarding `Cc1nn(C)cc1N1C(=O)c2cccc3c(N)ccc(c23)C1=O`, the inhibition is 35.3% (active). As for `COC(=O)[C@H](C(C)C)N1CCc2nnn(Cc3ccc(C)cc3)c2-c2ccccc2S1(=O)=O`, the figure is 8.58%; as for `COc1ccc(-n2c(SCC(=O)Nc3ccc4cn[nH]c4c3)nnc2-c2cccnc2)cc1`, 0.5%. The result for `CCc1c(C)nc2c(OC)cccc2c1Cl` reads 0.48%. As for `COc1cccc(CNC(=O)[C@H]2CCCN2C(=O)[C@H]2CCCN2C(=O)c2cc(F)cc(F)c2)c1`, the figure is 1.83%.

Regarding `Cc1nnsc1C(=O)N/N=C/c1cccc(C(F)(F)F)c1`, the inhibition was 3.14%.

Consider `CC(C)C(=O)N1c2ccccc2NC2=C(C(=O)CCC2)C1c1ccc(N(C)C)cc1` (stereo unspecified), for which the inhibition was 7.43%. With `O=C(N[C@@H]1C/C=C\C[C@@H](CC(=O)N(CCO)Cc2ccccc2)C(=O)N[C@H](Cc2ccccc2)COC1=O)OCC1c2ccccc2-c2ccccc21`, the inhibition is 7.4%.

For the molecule `O=C(c1ccc2c(c1)N(Cc1ccc(F)cc1)C(=O)CS2)N1CCOCC1`, the inhibition was -7.7%. Turning to `COc1cccc2c1C(=O)c1c(O)c3c(c(O)c1C2=O)CC(O)(C(C)=NNC(=O)c1ccc(Cl)c(Cl)c1)CC3OC1CC(N)C(O)C(C)O1` (stereo unspecified), the inhibition is 67.4% (active). For `CC1CCCCN1C(=O)Cn1c(=O)oc2cc(S(=O)(=O)N3CCCCC3)ccc21` (stereo unspecified), the inhibition was 8.03%.

Turning to `Cc1cc(=O)n2[nH]c(-c3sccc3-n3c(C)ccc3C)cc2n1`, the inhibition was 16.4%. The result for `CN(C(=O)COc1ncnc2c1cnn2-c1ccccc1)C1CCCCC1` reads -16.6%; that for `COC(=O)[C@]12C[C@H](CC(=O)NCc3ccccc3)C(=O)N(Cc3ccccc3)C1=C[C@H](COCc1ccccc1)O[C@@H]2C`, -5.73%. Turning to `COC(=O)c1ccccc1-n1cc(COC(=O)NCCc2ccccc2)nn1`, the inhibition is 4.86%.

`O=C(CSc1nnc(-c2ccccn2)n1-c1ccc(Cl)cc1)Nc1ccccc1-c1ccccc1`: the inhibition was -9.15%. Regarding `COCC(=O)Nc1c(C(=O)N2CCCC2)oc2ccccc12`, the inhibition is -0.25%. As for `COC(=O)c1cc(N2CCNCC2)nc2ccccc12`, the figure is 1.72%.

For the molecule `O=C(N/N=C/c1ccc(O)c(O)c1)C1c2ccccc2Oc2ccccc21`, the inhibition is 26.1%. As to `Cc1cc2nc(-c3ccco3)c(Cc3cccc(F)c3)n2c(C)c1Br`, the inhibition was 10.5%. As for `CC12C(=O)N(n3cnnc3)C(=O)C1C1C=CC2C1` (stereo unspecified), the inhibition was -1.34%. The result for `Cc1ccc2c(C)c(C(=O)N(C)CCC3CCCCO3)oc2c1C` (stereo unspecified) reads 2.89%; that for `CC/C(=C(/c1ccccc1)c1ccc(OCC[N+](C)(C)C)cc1)c1ccccc1`, 30% (active). As for `O=C(Nc1cc(S(=O)(=O)Nc2ccc(Cl)cc2)ccc1O)c1ccc(F)cc1F`, the figure is -6.3%; as for `COC(=O)[C@]12C[C@H](CC(=O)NCCc3ccccc3OC)C(=O)N(Cc3ccco3)C1=C[C@H](C(C)C)O[C@@H]2C1CC1`, -4.62%; as for `CCOC(=O)[C@H]1[C@H]2COc3ccc(Cl)cc3[C@@H]2N2C(=O)c3cc(C)ccc3NC(=O)[C@@]12C`, 2.18%. As for `Nc1[nH]c(C(=O)c2ccccc2)c(-c2ccncc2)c1C(=O)NCc1cccc2ccccc12`, the figure is -0.51%; as for `CCc1ccc(-c2nn(-c3ccccc3C)cc2C(=O)N2CCN(C3CCS(=O)(=O)C3)CC2)cc1` (stereo unspecified), 5.26%; as for `Cc1ccc(-c2nc(C3CCCN(S(=O)(=O)c4ccc(Br)s4)C3)no2)cc1` (stereo unspecified), 7.38%. `CC(C)c1ccc(NC(=S)NNc2ccc(Cl)c(C(=O)O)c2)cc1`: the inhibition is 37.3% (active). As for `CCN(CC)C(=O)CC[C@H]1CC[C@]2(CCCN(Cc3ccc(Cl)cc3)C2)O1`, the figure is -3.65%; as for `O=C(N1CCOCC1)N1CC[C@H]2[C@H](CCCN2Cc2ccc(F)cc2)C1`, 4.72%; as for `O=C(CSc1nnc(-c2cccc(Cl)c2)n1Cc1ccco1)Nc1ccc(OCc2ccccc2)cc1`, 4.02%. As for `COc1ccc(S(=O)(=O)NC(C)c2ccccc2)cc1C(=O)N1CCCCC1` (stereo unspecified), the figure is 3.07%; as for `CCOc1ccc(Oc2c(Cl)cnn(-c3ccc(C)cc3)c2=O)cc1`, 5.6%; as for `O=C(C1CCCO1)N1CCN(S(=O)(=O)c2ccc(Br)cc2)CC1` (stereo unspecified), 1.47%. For `COc1cc(C(=O)Nn2c(O)c(C3=c4ccccc4=NC3=O)sc2=S)ccc1O`, the inhibition was 57.7% (active). Take `O=C(c1ncn2c1c(=O)[nH]c1ccccc12)N1CCc2ccccc2C1`: the inhibition was -9.48%. Regarding `CCOC(=O)[C@]12CCCC=C1N(Cc1ccc(OC)cc1)C(=O)[C@@H]2CC(=O)N1CCOCC1`, the inhibition is 5.88%. As for `C/C(=N\NC(=O)CNC(=O)C(c1ccccc1)c1ccccc1)c1ccc(C)cc1`, the figure is 0.45%. As for `NC(=O)CCC(NS(=O)(=O)c1ccc(Cl)cc1)C(=O)NCc1ccccc1Cl` (stereo unspecified), the figure is 1.64%.

Take `Cc1ccc(NS(=O)(=O)c2ccc(N/N=C/c3ccccc3OCC(=O)O)c([N+](=O)[O-])c2)c(C)c1`: the inhibition is 52.1% (active).

As for `CC(C)(C)c1ccc(S(=O)(=O)NC(=O)C2(C)CCN2C(=O)CC2CC2)cc1` (stereo unspecified), the inhibition is -2.61%.

With `CN(CCO)c1cccc2c1S(=O)(=O)N(Cc1cn(Cc3ccc(C(F)(F)F)cc3)nn1)Cc1ccccc1O2`, the inhibition was 1.41%. In the case of `c1coc(CCNc2ncnc3ccc(-c4ccc5c(c4)OCO5)cc23)c1`, the inhibition was -22.8%. With `Cc1cccc(N2CCN(C(=O)c3ccccc3NC(=O)C3CCCCC3C(=O)O)CC2)c1` (stereo unspecified), the inhibition is 2.26%. On to `O=c1[nH]n(-c2ccc([N+](=O)[O-])cc2)c(=O)c2ccccc12`, for which the inhibition was 59.3% (active).

What is called inhibition is the relative decrease from the control value, in per cent.
